Results as given in ChEMBL document CHEMBL4371057, “Hydroxamic Acid Inhibitors Provide Cross-Species Inhibition of Plasmodium M1 and M17 Aminopeptidases” (J Med Chem, 2019).
The source made the active and inactive calls. The rule behind the calls is not given here.

Tests used:
[1] = Inhibition of Plasmodium falciparum C-terminal His6-tagged M1 aminopeptidase (195 to 1085 residues) expressed in Escherichia coli BL21(DE3) preincubated for 20 mins followed by L-leucine-7-amido-4-methylcoumarin addition by Morrison equation analysis
How it was run: (§1)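 Recombinant enzymes (Ni-NTA then size exclusion) were preincubated 20 min with inhibitor in 100 mM Tris-HCl pH 8.0, with 2 mM CoCl2 for Pf-M17 and 1 mM for Pv-M17. Leu-AMC substrate: 20 μM (Pf-M1), 40 μM (Pv-M1), 10 μM (both M17). Read at 37 °C, 355/460 nm, to steady-state velocity. Ki from a Morrison tight-binding fit; biological triplicate from three protein preparations.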

[2] = Inhibition of Plasmodium vivax C-terminal His6-tagged M1 aminopeptidase (195 to 1097 residues) expressed in Escherichia coli BL21(DE3) preincubated for 20 mins followed by L-leucine-7-amido-4-methylcoumarin addition by Morrison equation analysis; how it was run: as §1
[3] = Inhibition of Plasmodium falciparum C-terminal His6-tagged M17 aminopeptidase (85 to 605 residues) expressed in Escherichia coli BL21(DE3) preincubated for 20 mins followed by L-leucine-7-amido-4-methylcoumarin addition by Morrison equation analysis; how it was run: as §1
[4] = Inhibition of Plasmodium vivax C-terminal His6-tagged M17 aminopeptidase (203 to 621 residues) expressed in Escherichia coli BL21(DE3) preincubated for 20 mins followed by L-leucine-7-amido-4-methylcoumarin addition by Morrison equation analysis; how it was run: as §1
[5] = Selectivity ratio of Ki for Plasmodium falciparum C-terminal His6-tagged M1 aminopeptidase (195 to 1085 residues) expressed in Escherichia coli BL21(DE3) to Ki for Plasmodium vivax C-terminal His6-tagged M1 aminopeptidase (195 to 1097 residues) expressed in Escherichia coli BL21(DE3)
Plasmodium falciparum [6] = test: Antimalarial activity against Plasmodium falciparum 3D7 after 72 hrs by DAPI staining-based confocal imaging analysis; type: functional, organism-based; conditions: 3D7, 72 h
How it was run: (§2)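 Exposed to a 16-point dose series (40 μM to 0.4 nM final, 0.4% DMSO) for 72 h at 37 °C in 90% N2/5% CO2/5% O2. DAPI-stained and imaged confocally. Two biological replicates, each with two technical repeats.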

Plasmodium falciparum [7] = test: Antimalarial activity against Plasmodium falciparum Dd2 after 72 hrs by DAPI staining-based confocal imaging analysis; type: functional, organism-based; conditions: Plasmodium falciparum, Dd2, 72 h; read-out: IC50; how it was run: as §2
[8] = Cytotoxicity against HEK293 cells after 72 hrs by resazurin dye based assay; type: cell-based; conditions: human
How it was run: (§3)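 HEK293 cells kept in DMEM with 10% FBS. Exposed to compounds for 72 h at 37 °C, 5% CO2, using the same dilution scheme as the parasite assay (top 40 μM). Medium then replaced with 44 μM resazurin, and fluorescence (530/595 nm) read after 5–6 h.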

[9] = Growth inhibition of HEK293 cells at 10 uM after 72 hrs by resazurin dye based assay relative to control; type: cell-based; conditions: human, read-out: GI; how it was run: as §3
[10] = Growth inhibition of HEK293 cells at 40 uM after 72 hrs by resazurin dye based assay relative to control; type: cell-based; conditions: human, read-out: GI; how it was run: as §3
[11] = Selectivity index, ratio of CC50 for HEK293 cells to IC50 for Plasmodium falciparum 3D7; type: toxicity; conditions: human, read-out: Ratio CC50/IC50
[12] = target: Neutrophil collagenase (Homo sapiens) (UniProt P22894); test: Inhibition of MMP8 (unknown origin) preincubated for 1 hr followed by (QF)-24 substrate addition measured at 1 min time interval for 1 hr by fluorescence assay
Chain of Neutrophil collagenase (Homo sapiens) (P22894 101-467 limits assumed): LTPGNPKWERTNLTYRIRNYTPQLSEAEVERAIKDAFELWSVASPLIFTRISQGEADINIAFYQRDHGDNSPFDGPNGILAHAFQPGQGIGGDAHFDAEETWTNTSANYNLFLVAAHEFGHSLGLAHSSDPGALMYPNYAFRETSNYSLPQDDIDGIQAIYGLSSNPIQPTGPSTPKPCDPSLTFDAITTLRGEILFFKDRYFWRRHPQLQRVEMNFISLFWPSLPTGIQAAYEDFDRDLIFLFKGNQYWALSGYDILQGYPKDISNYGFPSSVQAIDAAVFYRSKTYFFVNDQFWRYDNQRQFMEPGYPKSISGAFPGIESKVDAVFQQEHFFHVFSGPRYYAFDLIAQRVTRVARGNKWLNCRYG
How it was run: (§4)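 MMPs were activated with 1 mM 4-aminophenylmercuric acetate (50 mM HEPES, 150 mM NaCl, 5 mM CaCl2, pH 7.0, 1 h, rt). 1 μM QF24 was added at 37 °C and read at 320/405 nm every minute for 1 h. IC50 from a four-parameter Hill fit; three independent experiments.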

[13] = target: T1, Matrilysin (Homo sapiens) (UniProt P09237); test: Inhibition of MMP7 (unknown origin) preincubated for 1 hr followed by (QF)-24 substrate addition measured at 1 min time interval for 1 hr by fluorescence assay; how it was run: as §4
T1 sequence (whole entry): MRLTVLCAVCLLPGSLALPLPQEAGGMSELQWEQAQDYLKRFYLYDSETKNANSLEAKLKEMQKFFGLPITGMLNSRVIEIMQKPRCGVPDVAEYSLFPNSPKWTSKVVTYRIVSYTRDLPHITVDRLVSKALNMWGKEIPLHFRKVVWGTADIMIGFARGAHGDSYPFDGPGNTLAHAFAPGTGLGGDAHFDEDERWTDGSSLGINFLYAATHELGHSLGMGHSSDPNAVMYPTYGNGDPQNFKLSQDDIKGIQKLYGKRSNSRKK

Row | Compound | Ki [1] [nM] | Ki [2] [nM] | Ki [3] [nM] | Ki [4] [nM] | Ratio Ki [5] | IC50 (Plasmodium falciparum [6]) [nM] | IC50 (Plasmodium falciparum [7]) [nM] | CC50 at 72 h [8] [nM] | inhibition at 72 h, 10 µM [9] [%] | inhibition at 72 h, 40 µM [10] [%] | selectivity ratio [11] | inhibition [12] | inhibition [13]
1 | CCC(=O)NC(C(=O)NO)c1ccc(-c2cc(F)c(F)c(F)c2)cc1 (stereo not given) | 913 | 66.3 | 158 | 108 | 10 | – | – | – | – | – | – | – | –
2 | COc1ccc(C[C@H](N)C(=O)N[C@H]2[C@@H](O)[C@H](n3cnc4c(N(C)C)ncnc43)O[C@@H]2CO)cc1 [PUROMYCIN] | – | – | – | – | – | 111 | 107 | 500 | 105 | 105 | 4.5 | – | –
3 | O=C(CC(F)(F)F)NC(C(=O)NO)c1ccc(-c2cc(F)c(F)c(F)c2)cc1 (stereo not given) | 537 | 149 | 999 | 1050 | 10 | – | – | – | – | – | – | – | –
4 | C[C@H]1[C@H](OC(=O)CCC(=O)O)O[C@@H]2O[C@@]3(C)CC[C@H]4[C@H](C)CC[C@@H]1[C@@]24OO3 [ARTESUNATE] | – | – | – | – | – | 1.6 | 1 | – | 42.3 | – | – | – | –
5 | O=C(NO)[C@@H](NC(=O)[C@@H](F)C(F)(F)F)c1ccc(-c2cc(F)c(F)c(F)c2)cc1 (racemic) | 1490 | 211 | 2190 | 1240 | 10 | – | – | – | – | – | – | – | –
6 | O=C(CC1CC2CCC1C2)NC(C(=O)NO)c1ccc(-c2cc(F)c(F)c(F)c2)cc1 (stereo not given) | 136 | 12.7 | 127 | 93.1 | 10 | 220 | 120 | – | 0.6 | 19.7 | – | – | –
7 | O=C(NC(C(=O)NO)c1ccc(-c2cc(F)c(F)c(F)c2)cc1)C1CC1 (stereo not given) | 532 | 90.6 | 492 | 572 | 10 | – | – | – | – | – | – | – | –
8 | O=C(NC(C(=O)NO)c1ccc(-c2cc(F)c(F)c(F)c2)cc1)C1CCCCC1 (stereo not given) | 818 | 37.6 | 195 | 178 | 10 | – | – | – | – | – | – | – | –
9 | O=C(NC(C(=O)NO)c1ccc(-c2cc(F)c(F)c(F)c2)cc1)C1CCCC1 (stereo not given) | 285 | 13.1 | 300 | 336 | 10 | – | – | – | – | – | – | – | –
10 | O=C(CC1CC1)NC(C(=O)NO)c1ccc(-c2cc(F)c(F)c(F)c2)cc1 (stereo not given) | 202 | 17.9 | 270 | 303 | 10 | 136 | 109 | – | 6.4 | 37.6 | – | – | –
11 | O=C(NC(C(=O)NO)c1ccc(-c2cc(F)c(F)c(F)c2)cc1)C1CCC1 (stereo not given) | 236 | 29.8 | 185 | 371 | 10 | 126 | 120 | – | 6 | 48.2 | ≥ 158 | – | –
12 | CNC(=O)[C@@H](NC(=O)[C@H](CC(C)C)[C@H](O)C(=O)NO)C(C)(C)C | – | – | – | – | – | – | – | – | – | – | – | Active | Active
13 | COc1ccc2nc3cc(Cl)ccc3c(Nc3cc(CN4CCCC4)c(O)c(CN4CCCC4)c3)c2n1 [PYRONARIDINE] | – | – | – | – | – | 7 | 7.9 | 3550 | 102 | 95.6 | 507 | – | –
